How the values were obtained:
[1] = target: T1, Tyrosine-protein phosphatase non-receptor type 1 (Homo sapiens) (UniProt P18031); experiment: Percent inhibition against Protein-tyrosine phosphatase 1B at a 10 uM concentration
T1 sequence (whole entry): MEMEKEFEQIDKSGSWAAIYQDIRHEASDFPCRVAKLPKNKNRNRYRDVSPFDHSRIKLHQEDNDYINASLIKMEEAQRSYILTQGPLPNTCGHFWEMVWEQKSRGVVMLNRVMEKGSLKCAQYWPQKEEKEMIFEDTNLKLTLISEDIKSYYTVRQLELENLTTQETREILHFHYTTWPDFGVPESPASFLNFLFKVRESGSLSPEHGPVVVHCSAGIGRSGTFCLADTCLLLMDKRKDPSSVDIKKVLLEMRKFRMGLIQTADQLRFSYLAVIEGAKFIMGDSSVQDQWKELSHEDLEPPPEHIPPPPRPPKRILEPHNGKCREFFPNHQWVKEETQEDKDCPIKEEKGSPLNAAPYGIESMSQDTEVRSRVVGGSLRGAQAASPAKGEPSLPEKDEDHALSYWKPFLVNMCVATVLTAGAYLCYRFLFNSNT

[2] = target: T1, Tyrosine-protein phosphatase non-receptor type 1 (Homo sapiens); experiment: Percent inhibition against Protein-tyrosine phosphatase 1B at a 100 uM concentration
Outline: (§1)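 PTP1B inhibition was read as pNPP hydrolysis, with compound at a single fixed concentration and activity given as % inhibition. Some entries were measured on PTP1, the rat homologue of PTP1B.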

[3] = target: Receptor-type tyrosine-protein phosphatase F (Homo sapiens) (UniProt P10586); experiment: Percent inhibition against Protein-tyrosine phosphatase Lar at 100 uM
Outline: (§2)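 For specificity screening, recombinant purified LAR and SHP-2 were each tested with compound at 100 µM, reported as % inhibition.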

[4] = target: T1, Tyrosine-protein phosphatase non-receptor type 1 (Homo sapiens); experiment: Percent inhibition against Protein-tyrosine phosphatase 1B at a 1 uM concentration
[5] = target: T2, Tyrosine-protein phosphatase non-receptor type 11 (Homo sapiens) (UniProt Q06124); experiment: Percent inhibition against Tyrosine phosphatase SHP2 at 100 uM; outline: as §2
T2 sequence (whole entry): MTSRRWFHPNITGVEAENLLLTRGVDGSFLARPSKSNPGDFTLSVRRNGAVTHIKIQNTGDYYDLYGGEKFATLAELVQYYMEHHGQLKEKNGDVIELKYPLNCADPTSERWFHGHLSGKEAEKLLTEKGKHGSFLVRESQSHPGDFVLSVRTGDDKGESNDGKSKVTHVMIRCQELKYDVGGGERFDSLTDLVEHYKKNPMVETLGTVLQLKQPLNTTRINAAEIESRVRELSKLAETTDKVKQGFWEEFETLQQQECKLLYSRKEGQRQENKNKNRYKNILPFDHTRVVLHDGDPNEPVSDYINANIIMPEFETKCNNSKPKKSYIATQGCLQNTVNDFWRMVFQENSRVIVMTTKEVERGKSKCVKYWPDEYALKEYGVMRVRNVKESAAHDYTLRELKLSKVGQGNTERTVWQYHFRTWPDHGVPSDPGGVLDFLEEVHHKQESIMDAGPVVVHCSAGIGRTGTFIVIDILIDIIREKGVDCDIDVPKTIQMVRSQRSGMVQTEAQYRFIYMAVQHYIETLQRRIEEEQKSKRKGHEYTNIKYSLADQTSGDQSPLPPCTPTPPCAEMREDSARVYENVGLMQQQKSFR

[6] = target: T3, Tyrosine-protein phosphatase non-receptor type 1 (Homo sapiens, UniProt P18031); experiment: Inhibition constant of compound against Protein-tyrosine phosphatase 1B
T3 sequence (P18031 whole entry): T1 sequence (whole entry)

[7] = species: Rattus norvegicus; experiment: Effect of compound (100 µM) on insulin (10 nM)-stimulated 2-deoxyglucose (2-DOG) uptake into L6 myocytes
[8] = target: T3, Tyrosine-protein phosphatase non-receptor type 1; experiment: Inhibitory constant against Protein-tyrosine phosphatase 1B
Outline: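 Competitive inhibition of PTP1B was measured with pNPP as substrate. V vs S data were collected at various inhibitor concentrations, and Ki was computed by the Cornish-Bowden direct linear method.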

[9] = species: Rattus norvegicus; experiment: Effect on basal uptake without insulin into intact cells (L6 myocytes), to that of control cells; format: functional, cell-based
[10] = target: T4, Tyrosine-protein phosphatase non-receptor type 1 (Rattus norvegicus) (UniProt P20417); experiment: Percent inhibition of compound against Protein-tyrosine phosphatase 1B at a 100 uM concentration; outline: as §1
T4 sequence (whole entry): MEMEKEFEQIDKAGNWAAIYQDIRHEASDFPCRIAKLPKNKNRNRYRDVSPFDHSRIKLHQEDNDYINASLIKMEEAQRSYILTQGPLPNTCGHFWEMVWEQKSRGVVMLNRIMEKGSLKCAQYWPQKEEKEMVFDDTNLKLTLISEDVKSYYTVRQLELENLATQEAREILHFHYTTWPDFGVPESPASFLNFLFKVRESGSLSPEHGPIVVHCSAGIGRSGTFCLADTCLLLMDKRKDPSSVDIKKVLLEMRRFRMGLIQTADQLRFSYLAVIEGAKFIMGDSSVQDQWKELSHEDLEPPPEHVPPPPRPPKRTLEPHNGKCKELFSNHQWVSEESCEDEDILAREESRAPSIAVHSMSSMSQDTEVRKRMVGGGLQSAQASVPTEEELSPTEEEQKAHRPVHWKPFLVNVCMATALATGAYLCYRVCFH

[11] = target: Receptor-type tyrosine-protein phosphatase F (Homo sapiens) (UniProt P10586); experiment: Percent inhibition of compound against Protein-tyrosine phosphatase Lar at 100 uM; outline: as §2
[12] = target: Tyrosine-protein phosphatase non-receptor type 11 (SHP-2) (Homo sapiens) (UniProt Q06124); experiment: Percent inhibition of compound against Tyrosine phosphatase SHP2 at 100 uM

Sequence of Receptor-type tyrosine-protein phosphatase F (Homo sapiens) (P10586 whole entry): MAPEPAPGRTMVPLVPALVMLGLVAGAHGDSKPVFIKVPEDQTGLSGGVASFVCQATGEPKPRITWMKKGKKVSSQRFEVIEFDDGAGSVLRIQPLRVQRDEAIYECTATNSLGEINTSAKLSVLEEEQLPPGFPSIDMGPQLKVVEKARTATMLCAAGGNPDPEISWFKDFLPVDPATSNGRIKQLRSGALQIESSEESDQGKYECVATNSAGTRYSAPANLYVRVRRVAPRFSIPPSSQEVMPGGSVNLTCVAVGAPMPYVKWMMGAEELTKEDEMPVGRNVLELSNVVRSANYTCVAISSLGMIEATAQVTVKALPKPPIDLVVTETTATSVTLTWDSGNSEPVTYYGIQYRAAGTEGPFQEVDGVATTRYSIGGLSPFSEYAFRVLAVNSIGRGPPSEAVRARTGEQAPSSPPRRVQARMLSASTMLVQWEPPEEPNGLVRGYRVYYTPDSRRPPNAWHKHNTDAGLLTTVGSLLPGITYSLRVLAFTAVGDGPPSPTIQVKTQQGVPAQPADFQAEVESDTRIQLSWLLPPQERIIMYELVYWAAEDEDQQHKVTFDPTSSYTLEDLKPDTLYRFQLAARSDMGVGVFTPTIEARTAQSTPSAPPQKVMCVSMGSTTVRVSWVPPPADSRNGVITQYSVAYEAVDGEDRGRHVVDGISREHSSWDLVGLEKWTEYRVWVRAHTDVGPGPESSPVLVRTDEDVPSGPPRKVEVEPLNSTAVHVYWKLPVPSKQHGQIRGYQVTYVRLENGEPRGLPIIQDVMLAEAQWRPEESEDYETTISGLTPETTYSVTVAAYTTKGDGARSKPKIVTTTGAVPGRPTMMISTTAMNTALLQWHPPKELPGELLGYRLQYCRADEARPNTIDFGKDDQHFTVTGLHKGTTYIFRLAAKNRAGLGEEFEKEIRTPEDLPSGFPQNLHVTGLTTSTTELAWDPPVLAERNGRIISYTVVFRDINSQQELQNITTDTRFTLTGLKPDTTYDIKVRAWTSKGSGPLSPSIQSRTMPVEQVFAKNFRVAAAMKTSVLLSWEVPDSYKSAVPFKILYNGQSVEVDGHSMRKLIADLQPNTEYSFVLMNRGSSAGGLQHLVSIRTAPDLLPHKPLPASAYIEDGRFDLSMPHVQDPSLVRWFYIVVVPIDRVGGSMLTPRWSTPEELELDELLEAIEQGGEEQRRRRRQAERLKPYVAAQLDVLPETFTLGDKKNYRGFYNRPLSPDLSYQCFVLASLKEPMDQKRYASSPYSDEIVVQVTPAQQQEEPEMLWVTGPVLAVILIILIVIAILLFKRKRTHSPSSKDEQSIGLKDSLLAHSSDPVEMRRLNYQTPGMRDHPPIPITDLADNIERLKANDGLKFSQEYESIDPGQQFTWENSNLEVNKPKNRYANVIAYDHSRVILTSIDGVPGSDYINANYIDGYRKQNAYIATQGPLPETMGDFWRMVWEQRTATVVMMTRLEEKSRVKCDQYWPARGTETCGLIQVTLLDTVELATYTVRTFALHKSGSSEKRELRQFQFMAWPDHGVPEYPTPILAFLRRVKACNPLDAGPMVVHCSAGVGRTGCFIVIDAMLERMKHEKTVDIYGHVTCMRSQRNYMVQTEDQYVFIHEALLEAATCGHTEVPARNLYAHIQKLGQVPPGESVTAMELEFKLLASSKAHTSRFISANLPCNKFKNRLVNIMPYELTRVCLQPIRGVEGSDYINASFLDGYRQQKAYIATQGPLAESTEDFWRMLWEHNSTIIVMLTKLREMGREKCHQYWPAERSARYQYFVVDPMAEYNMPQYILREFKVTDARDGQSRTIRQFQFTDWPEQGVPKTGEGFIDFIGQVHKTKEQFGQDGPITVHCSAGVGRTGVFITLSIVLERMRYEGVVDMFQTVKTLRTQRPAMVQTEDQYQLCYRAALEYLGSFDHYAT

Molecule `CCCCCNC(=O)[C@H](Cc1ccc(OCC(=O)O)c(C(=O)NO)c1)NC(=O)[C@H](Cc1ccccc1)NC(=O)OC(C)(C)C` has an inhibition [1] of 13%, an inhibition [2] of 54% and an inhibition [3] of 3%. For the same molecule, the inhibition [4] was 5% and the inhibition [5] was 6%.

`CCCCCNC(=O)[C@H](Cc1ccc(OCC(=O)O)c(C(=O)OC)c1)NC(=O)[C@H](Cc1ccccc1)NC(=O)OC(C)(C)C` showed an inhibition [1] of 2%, an inhibition [2] of 4% and an inhibition [3] of 0%. It also gave an inhibition [4] of 3% and an inhibition [5] of 0%.

`CCCCCNC(=O)C(Cc1ccc(OCC(=O)O)c(C(=O)O)c1)NC(=O)CCC(=O)O` (stereo unspecified) gave a Ki [6] of 6.5 µM, an inhibition [3] of 0% and an inhibition [5] of 5%.

`CCCCCNC(=O)[C@H](Cc1ccc(OCC(=O)O)c(-c2cc(O)no2)c1)NC(=O)[C@H](Cc1ccccc1)NC(=O)OC(C)(C)C` gave an inhibition [1] of 1%, an inhibition [2] of 9% and an inhibition [3] of 0%. For the same molecule, the inhibition [4] was 1%.

Molecule `CCCCCNC(=O)[C@H](Cc1ccc(OCC(=O)NO)c(C(=O)O)c1)NC(=O)[C@H](Cc1ccccc1)NC(=O)OC(C)(C)C` has an inhibition [1] of 8%, an inhibition [2] of 30% and an inhibition [3] of 1%. The inhibition [4] was 6% and the inhibition [5] was 4%.

`CCCCCNC(=O)[C@H](Cc1ccc(OCC(=O)O)c(CCC(=O)O)c1)NC(=O)[C@H](Cc1ccccc1)NC(=O)OC(C)(C)C` was tested, and the inhibition [1] was 4%, the inhibition [2] was 18% and the inhibition [3] was 13%. The inhibition [4] was 3% and the inhibition [5] was 1%.

`CCCCCNC(=O)[C@H](Cc1ccc(OCC(N)=O)c(C(=O)O)c1)NC(=O)[C@H](Cc1ccccc1)NC(=O)OC(C)(C)C` was tested, and the inhibition [1] was 0%, the inhibition [2] was 0% and the inhibition [3] was 0%. It also gave an inhibition [4] of 0% and an inhibition [5] of 0%.

Molecule `CCCCCNC(=O)C(Cc1ccc(OCC#N)c(C(=O)O)c1)NC(=O)CCC(=O)O` (stereo unspecified) has an inhibition [2] of 3%, an inhibition [3] of 0% and an inhibition [5] of 0%.

With `CCCCCNC(=O)[C@H](Cc1ccc(OCc2nn[nH]n2)c(C(=O)O)c1)NC(=O)[C@H](Cc1ccccc1)NC(=O)OC(C)(C)C` the inhibition [1] was 3%, the inhibition [2] was 17% and the inhibition [3] was 0%. The inhibition [4] was 1% and the inhibition [5] was 5%.

`CCCCCNC(=O)[C@H](Cc1ccc(OCC(=O)O)c(-c2nn[nH]n2)c1)NC(=O)[C@H](Cc1ccccc1)NC(=O)OC(C)(C)C` gave an inhibition [1] of 77%, an inhibition [2] of 97% and an inhibition [3] of 0%. The inhibition [4] was 27%, the Uptake [7] was 147% and the Ki [8] was 2 µM. For the same molecule, the Uptake [9] was 99% and the inhibition [5] was 1%.

With `CCCCCNC(=O)[C@H](Cc1ccc(OCC(=O)O)c(C(=O)O)c1)NC(=O)[C@H](Cc1ccccc1)NC(=O)OC(C)(C)C` the inhibition [1] was 78%, the inhibition [2] was 97% and the inhibition [3] was 0%. For the same molecule, the inhibition [4] was 30%, the Ki [8] was 2 µM and the inhibition [5] was 2%.

In the case of `CCCCCNC(=O)C(Cc1ccc(OCC(=O)O)c(C#N)c1)NC(=O)CCC(=O)O` (stereo unspecified), the inhibition [2] is reported as 4%, the inhibition [3] is reported as 0% and the inhibition [5] is reported as 0%.

With `CCCCCNC(=O)C(Cc1ccc(OCC(=O)O)c(C(C)=O)c1)NC(=O)CCC(=O)O` (stereo unspecified) the inhibition [10] was 8%, the inhibition [11] was -2% and the inhibition [12] was 1%.

Molecule `CCCCCNC(=O)C(Cc1ccc(OCCO)c(C(=O)O)c1)NC(=O)CCC(=O)O` (stereo unspecified) has an inhibition [2] of 4%, an inhibition [3] of 0% and an inhibition [5] of 0%.

`CCCCCNC(=O)[C@H](Cc1ccc(OCC(=O)OC)c(C(=O)O)c1)NC(=O)[C@H](Cc1ccccc1)NC(=O)OC(C)(C)C` gave an inhibition [1] of 5%, an inhibition [2] of 25% and an inhibition [3] of 0%. For the same molecule, the inhibition [4] was 3% and the inhibition [5] was 0%.

With `CCCCCNC(=O)C(Cc1ccc2c(c1)OCCOC2=O)NC(=O)CCC(=O)O` (stereo unspecified) the inhibition [2] was 1%, the inhibition [3] was 0% and the inhibition [5] was 0%.

`CCCCCNC(=O)[C@H](Cc1ccc(OCC(=O)O)c(C#CC(=O)O)c1)NC(=O)[C@H](Cc1ccccc1)NC(=O)OC(C)(C)C` was tested, and the inhibition [1] was 3%, the inhibition [2] was 16% and the inhibition [3] was 1%. It also gave an inhibition [4] of 1% and an inhibition [5] of 1%.

— ChEMBL document CHEMBL1135929, “Investigation of potential bioisosteric replacements for the carboxyl groups of peptidomimetic inhibitors of protein tyrosine phosphatase 1B: identification of a tetrazole-containing inhibitor with cellular activity” (J Med Chem, 2002)
